From ChEMBL document CHEMBL3259656, “Discovery of AZD3199, An Inhaled Ultralong Acting β2 Receptor Agonist with Rapid Onset of Action” (ACS Med Chem Lett, 2014)
One block for each molecule: values may come before it. Active and inactive are the calls of the source. No cut-off for these calls is given here.

Columns and labels:
[1] = molecular target: Beta-2 adrenergic receptor (Homo sapiens, UniProt P07550); experiment: Agonist activity at human beta-2 adrenergic receptor expressed in human H292 cells assessed as accumulation of intracellular cAMP after 1 hr by AlphaScreen assay; assay type: functional, cell-based
Chain of Beta-2 adrenergic receptor (P07550 whole entry): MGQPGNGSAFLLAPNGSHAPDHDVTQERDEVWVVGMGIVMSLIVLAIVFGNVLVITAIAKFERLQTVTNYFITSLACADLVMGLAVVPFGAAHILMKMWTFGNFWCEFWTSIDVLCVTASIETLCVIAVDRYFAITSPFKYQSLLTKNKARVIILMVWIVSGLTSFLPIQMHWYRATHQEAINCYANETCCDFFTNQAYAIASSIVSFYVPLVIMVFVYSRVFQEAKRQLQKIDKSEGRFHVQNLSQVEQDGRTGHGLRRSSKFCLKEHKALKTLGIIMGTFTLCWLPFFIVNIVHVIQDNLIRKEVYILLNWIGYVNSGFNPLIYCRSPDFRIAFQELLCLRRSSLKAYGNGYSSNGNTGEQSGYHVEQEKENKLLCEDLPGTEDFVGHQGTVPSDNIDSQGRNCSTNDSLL

[2] = system: Cavia porcellus; experiment: Toxicity in iv dosed guinea pig assessed as change in plasma potassium level up to 60 mins; assay type: organism-based; settings: in vivo, 1 h
[3] = molecular target: T1, D(2) dopamine receptor (Homo sapiens, UniProt P14416); experiment: Agonist activity at human recombinant dopamine D2S receptor expressed in HEK cells by GTPgammaS binding assay; assay type: functional, HEK293
T1 sequence (P14416 whole entry): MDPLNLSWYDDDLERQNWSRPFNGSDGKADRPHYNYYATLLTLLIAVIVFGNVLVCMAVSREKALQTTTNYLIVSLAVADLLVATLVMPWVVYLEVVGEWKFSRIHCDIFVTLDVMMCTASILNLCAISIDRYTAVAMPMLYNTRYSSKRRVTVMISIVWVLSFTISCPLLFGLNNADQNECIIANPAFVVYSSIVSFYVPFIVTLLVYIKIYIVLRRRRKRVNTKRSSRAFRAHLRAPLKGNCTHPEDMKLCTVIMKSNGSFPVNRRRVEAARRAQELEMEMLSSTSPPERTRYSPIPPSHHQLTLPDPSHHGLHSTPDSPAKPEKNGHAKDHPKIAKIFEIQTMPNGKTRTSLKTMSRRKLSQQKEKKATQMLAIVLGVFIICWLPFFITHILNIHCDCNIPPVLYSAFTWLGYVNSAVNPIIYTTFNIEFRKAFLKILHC

[4] = system: Cavia porcellus; experiment: Bronchoprotective activity in guinea pig assessed as inhibition of histamine-induced bronchoconstriction at ED80 administered intratracheally after 4 to 24 hrs relative to control; assay type: functional, organism-based
In short: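 Guinea pigs received a single intratracheal dose of agonist. Histamine-induced bronchoconstriction was measured at several time points after dosing, up to 24 h. Bronchoprotection was expressed as inhibition relative to control animals.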

[5] = Terminal half life in iv dosed dog; assay type: ADME, organism-based, Canis lupus familiaris; settings: in vivo, read-out: beta t1/2 (converted)
[6] = system: Cavia porcellus; experiment: Bronchoprotective activity in guinea pig assessed as inhibition of histamine-induced bronchoconstriction administered intratracheally after 2 hrs; assay type: functional; settings: inhaled or nasal
[7] = molecular target: T2, Alpha-1D adrenergic receptor (Homo sapiens) (UniProt P25100); experiment: Agonist activity at human recombinant alpha-1D adrenergic receptor expressed in HEK cells assessed as intracellular calcium response; settings: HEK293
T2 sequence (whole entry): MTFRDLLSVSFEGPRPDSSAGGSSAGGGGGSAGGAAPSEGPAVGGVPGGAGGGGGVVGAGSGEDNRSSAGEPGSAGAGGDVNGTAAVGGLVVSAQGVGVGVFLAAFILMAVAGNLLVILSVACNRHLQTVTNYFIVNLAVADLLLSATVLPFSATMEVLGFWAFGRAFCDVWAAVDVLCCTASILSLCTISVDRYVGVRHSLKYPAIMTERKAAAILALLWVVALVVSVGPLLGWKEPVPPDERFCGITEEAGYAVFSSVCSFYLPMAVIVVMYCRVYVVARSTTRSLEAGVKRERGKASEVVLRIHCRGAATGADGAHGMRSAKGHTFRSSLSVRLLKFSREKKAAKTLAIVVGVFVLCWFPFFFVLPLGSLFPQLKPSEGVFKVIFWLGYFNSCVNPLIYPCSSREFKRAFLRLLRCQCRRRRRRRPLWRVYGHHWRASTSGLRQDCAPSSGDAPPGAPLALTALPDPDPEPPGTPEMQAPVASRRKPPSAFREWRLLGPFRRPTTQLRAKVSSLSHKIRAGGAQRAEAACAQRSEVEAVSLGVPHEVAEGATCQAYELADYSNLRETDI

[8] = molecular target: Beta-2 adrenergic receptor (Rattus norvegicus) (UniProt P10608); experiment: Agonist activity at beta-2 adrenergic receptor in rat C6 cells assessed as cAMP accumulation; assay type: functional, cell-based
Chain of Beta-2 adrenergic receptor (Rattus norvegicus) (P10608 whole entry, looked up): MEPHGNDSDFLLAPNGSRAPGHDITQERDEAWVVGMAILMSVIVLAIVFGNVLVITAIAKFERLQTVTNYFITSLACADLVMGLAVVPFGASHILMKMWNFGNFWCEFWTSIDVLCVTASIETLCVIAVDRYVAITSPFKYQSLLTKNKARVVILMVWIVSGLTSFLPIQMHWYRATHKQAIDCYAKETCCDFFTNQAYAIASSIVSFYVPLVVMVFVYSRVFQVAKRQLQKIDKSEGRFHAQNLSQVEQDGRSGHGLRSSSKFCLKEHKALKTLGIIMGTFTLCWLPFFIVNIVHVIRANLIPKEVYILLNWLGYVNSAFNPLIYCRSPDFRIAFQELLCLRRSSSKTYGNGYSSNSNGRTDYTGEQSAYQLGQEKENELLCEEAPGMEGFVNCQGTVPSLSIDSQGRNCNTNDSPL

[9] = molecular target: Beta-2 adrenergic receptor (Canis lupus familiaris) (UniProt P54833); experiment: Agonist activity at dog recombinant beta-2 adrenergic receptor assessed as cAMP accumulation by cell-based assay; assay type: functional
Chain of Beta-2 adrenergic receptor (Canis lupus familiaris) (P54833 whole entry, looked up): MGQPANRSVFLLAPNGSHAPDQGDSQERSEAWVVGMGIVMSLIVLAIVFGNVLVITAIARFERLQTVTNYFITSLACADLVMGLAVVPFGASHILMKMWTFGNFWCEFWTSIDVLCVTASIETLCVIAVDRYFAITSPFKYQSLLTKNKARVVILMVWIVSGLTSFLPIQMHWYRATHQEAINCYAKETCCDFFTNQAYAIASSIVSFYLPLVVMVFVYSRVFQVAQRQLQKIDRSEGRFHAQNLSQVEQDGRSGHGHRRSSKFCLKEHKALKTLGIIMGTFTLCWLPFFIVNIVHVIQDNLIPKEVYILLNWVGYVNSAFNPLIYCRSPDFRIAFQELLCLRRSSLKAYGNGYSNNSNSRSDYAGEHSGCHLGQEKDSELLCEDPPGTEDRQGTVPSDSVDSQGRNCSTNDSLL

[10] = Terminal half life in iv dosed guinea pig; assay type: ADME, organism-based, Cavia porcellus; settings: in vivo, read-out: beta t1/2 (converted)
[11] = Apparent volume of distribution in iv dosed guinea pig; assay type: ADME, organism-based, Cavia porcellus; settings: in vivo, read-out: Vz
[12] = Apparent volume of distribution in iv dosed dog; assay type: ADME, organism-based, Canis lupus familiaris; settings: in vivo, read-out: Vz
[13] = Oral bioavailability in rat; assay type: ADME, organism-based; settings: in vivo
[14] = system: Cavia porcellus; experiment: Bronchoprotective activity in guinea pig assessed as inhibition of histamine-induced bronchoconstriction at ED80 administered intratracheally after 24 hrs relative to control; assay type: functional
In short: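 Guinea pigs received a single intratracheal dose, set from a dose–response in the same histamine-induced bronchoconstriction model. Histamine challenge was given at several times after dosing, and inhibition of bronchoconstriction was measured. Bronchoprotection at 24 h was expressed relative to control animals.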

[15] = molecular target: Beta-2 adrenergic receptor (Canis lupus familiaris) (UniProt P54833); experiment: Intrinsic activity at dog recombinant beta-2 adrenergic receptor
[16] = Apparent volume of distribution in iv dosed rat; assay type: ADME, organism-based; settings: in vivo, read-out: Vz
[17] = Oral bioavailability in dog; assay type: ADME, organism-based, Canis lupus familiaris; settings: in vivo
[18] = molecular target: Beta-2 adrenergic receptor (Rattus norvegicus) (UniProt P10608); experiment: Intrinsic activity at beta-2 adrenergic receptor in rat C6 cells; assay type: cell-based
[19] = molecular target: Beta-2 adrenergic receptor (Mus musculus) (UniProt P18762); experiment: Intrinsic activity at mouse recombinant beta-2 adrenergic receptor
Chain of Beta-2 adrenergic receptor (Mus musculus) (P18762 whole entry, looked up): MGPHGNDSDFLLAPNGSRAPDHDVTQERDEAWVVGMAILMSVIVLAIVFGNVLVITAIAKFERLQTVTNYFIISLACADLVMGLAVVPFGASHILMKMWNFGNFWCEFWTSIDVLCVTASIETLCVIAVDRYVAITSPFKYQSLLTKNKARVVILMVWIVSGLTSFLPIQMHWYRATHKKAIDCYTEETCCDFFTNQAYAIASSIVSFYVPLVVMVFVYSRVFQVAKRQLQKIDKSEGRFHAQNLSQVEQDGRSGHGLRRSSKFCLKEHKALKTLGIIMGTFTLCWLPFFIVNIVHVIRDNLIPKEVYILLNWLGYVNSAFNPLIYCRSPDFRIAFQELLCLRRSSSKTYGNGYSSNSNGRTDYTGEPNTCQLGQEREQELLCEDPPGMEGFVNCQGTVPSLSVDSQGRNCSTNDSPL

[20] = molecular target: T1, D(2) dopamine receptor; experiment: Partial agonist activity at human recombinant dopamine D2S receptor expressed in HEK cells by GTPgammaS binding assay; assay type: functional, cell-based; settings: HEK293
[21] = molecular target: Beta-2 adrenergic receptor (Mus musculus) (UniProt P18762); experiment: Agonist activity at mouse recombinant beta-2 adrenergic receptor assessed as cAMP accumulation by cell-based assay; assay type: functional
[22] = species on record: Oryctolagus cuniculus; experiment: Agonist activity at rabbit recombinant beta-2 adrenergic receptor assessed as cAMP accumulation by cell-based assay
[23] = Intrinsic clearance in rat measured per million cells; assay type: ADME
[24] = system: Cavia porcellus; experiment: Bronchoprotective activity in guinea pig assessed as inhibition of histamine-induced bronchoconstriction administered intratracheally after 2 hrs in presence of propanolol; assay type: functional, organism-based
In short: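 In the guinea pig histamine-induced bronchoconstriction model, propranolol was given at 1 mg/kg i.v. to check that the bronchoprotection was mediated through β2 receptors.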

[25] = species on record: Oryctolagus cuniculus; experiment: Intrinsic activity at rabbit recombinant beta-2 adrenergic receptor
[26] = Terminal half life in iv dosed rat; assay type: ADME, organism-based; settings: in vivo, read-out: beta t1/2 (converted)
[27] = molecular target: Beta-2 adrenergic receptor (Cavia porcellus) (UniProt Q8K4Z4); settings: Trachea
Chain of Beta-2 adrenergic receptor (Cavia porcellus) (Q8K4Z4 whole entry, looked up): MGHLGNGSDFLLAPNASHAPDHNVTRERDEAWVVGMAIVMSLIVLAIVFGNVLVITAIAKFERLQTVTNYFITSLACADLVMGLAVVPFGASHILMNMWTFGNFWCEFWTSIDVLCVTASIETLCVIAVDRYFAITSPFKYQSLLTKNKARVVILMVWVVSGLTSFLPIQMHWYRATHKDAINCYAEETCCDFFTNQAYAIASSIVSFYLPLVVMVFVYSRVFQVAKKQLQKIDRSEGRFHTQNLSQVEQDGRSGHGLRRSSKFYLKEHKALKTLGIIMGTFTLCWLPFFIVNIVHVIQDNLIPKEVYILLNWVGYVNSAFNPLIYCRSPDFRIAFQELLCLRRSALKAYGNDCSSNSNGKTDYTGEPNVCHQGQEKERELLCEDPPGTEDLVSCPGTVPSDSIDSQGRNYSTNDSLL

EC50 [1]: 7.94 nM
SMILES: CN(CCCN(CCNCCc1ccc(O)c2[nH]c(=O)sc12)C(=O)CCOCCc1cccc(Cl)c1)C1CC1

EC50 [1]: 12.6 nM
SMILES: O=C(CCOCCc1cccc(Cl)c1)N(CCNCCc1ccc(O)c2[nH]c(=O)sc12)CCN1CCCCC1

EC50 [1]: 5.01 nM
SMILES: CC(C)N(C)CCCN(CCNCCc1ccc(O)c2[nH]c(=O)sc12)C(=O)CCOCCc1cccc(Cl)c1

EC50 [1]: 7.94 nM
SMILES: CCN(CC)CCN(CCNCCc1ccc(O)c2[nH]c(=O)sc12)C(=O)CCOCCc1cccc(OC)c1

SMILES: CC(C)(C)NCC(O)c1ccc(O)c(CO)c1 (stereo unspecified) [ALBUTEROL]
Activity [2]: Toxic

EC50 [3]: 2 nM
SMILES: O=c1[nH]c2c(O)ccc(CCNCCS(=O)(=O)CCCOCCc3ccccc3)c2s1 [SIBENADET]

SMILES: OCc1cc(C(O)CNCCCCCCOCCCCc2ccccc2)ccc1O (stereo unspecified)
inhibition [4]: Active

EC50 [1]: 15.8 nM
SMILES: CN(C)CCCN(CCNCCc1ccc(O)c2[nH]c(=O)sc12)C(=O)CCOCCc1ccccc1

EC50 [1]: 6.31 nM
SMILES: CN(C)CCN(CCNCCc1ccc(O)c2[nH]c(=O)sc12)C(=O)CCOCCc1ccccc1

EC50 [1]: 316 nM
SMILES: NCCCN(CCNCCc1ccc(O)c2[nH]c(=O)sc12)C(=O)CCOCCc1ccccc1

half-life [5]: 18 h
Activity [7]: inactive
Activity [8]: Active
Activity [9]: Active
half-life [10]: 17 h
Vd [11]: 22 L/kg
Vd [12]: 17 L/kg
bioavailability [13]: < 2%
Activity [15]: Active
Vd [16]: 23 L/kg
bioavailability [17]: < 2%
Activity [18]: Active
Activity [19]: Active
Activity [20]: Active
Activity [21]: Active
hepatocyte CLint [23]: 105 µL/min/1e6 cells
Activity [25]: Active
half-life [26]: 11 h
SMILES: Br.CCN(CC)CCN(CCNCCc1ccc(O)c2[nH]c(=O)sc12)C(=O)CCOCCc1cccc2ccccc12
Activity [2]: Toxic
ED80 [6]: 0.027 mg/kg
inhibition (INH) [14]: 58%
Activity [22]: Active
Activity [24]: inactive

EC50 [1]: 6.31 nM
SMILES: CCN(CC)CCN(CCNCCc1ccc(O)c2[nH]c(=O)sc12)C(=O)CCOCCc1cccc(Cl)c1

pA50 [27]: 7.7
SMILES: CCc1cc2c(cc1CC)CC(NC[C@H](O)c1ccc(O)c3[nH]c(=O)ccc13)C2

EC50 [1]: 10 nM
SMILES: CCN(C)CCCN(CCNCCc1ccc(O)c2[nH]c(=O)sc12)C(=O)CCOCCc1cccc(Cl)c1
